Calls of active or inactive are those of the source. The calls are words filed in the database; no cut-off is given here.
Experiments:
Trypsin (Sus scrofa) [1] = target: Trypsin (Sus scrofa) (UniProt P00761); assay: Inactivation constant determined against porcine trypsin
[2] = target: T1, Urokinase-type plasminogen activator (Homo sapiens, UniProt P00749); assay: Apparent binding constant against Human urokinase
Outline: (§1)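 Pseudo-first-order inactivation at pH 7.5, 25 °C, inhibitor in excess. Two methods. Preincubation: aliquots taken over time and assayed for residual activity, kobs from semilog plots. Progress curve: continuous A405 with chromogenic substrate present, vs blank with inhibitor and substrate (trypsin 0.5 μM, BAPNA 0.3 mM, 1.5% DMSO; urokinase 31 nM, S-2444). KI and kinact from double-reciprocal (Wilkinson) fits.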

[3] = target: Plasminogen (Homo sapiens) (UniProt P00747); assay: Ratio of inactivation to apparent binding constant against plasmin
Outline: (§2)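 Plasmin (1 μM; 0.7 μM in one series) preincubated with inhibitor 34-560 μM at pH 7.5, 25 °C. Aliquots assayed for residual activity on S-2251. kobs from semilog plots; kinact/KI from Kitz-Wilson analysis or as kobs/[I].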

[4] = target: T1, Urokinase-type plasminogen activator; assay: Ratio of inactivation to apparent binding constant against human urokinase
Outline: as §1

[5] = target: T1, Urokinase-type plasminogen activator; assay: Inactivation constant determined against urokinase
Outline: as §1

[6] = target: T2, Serine protease 1 (Bos taurus) (UniProt P00760); assay: Ratio of inactivation to apparent binding constant against bovine trypsin
T2 sequence (whole entry): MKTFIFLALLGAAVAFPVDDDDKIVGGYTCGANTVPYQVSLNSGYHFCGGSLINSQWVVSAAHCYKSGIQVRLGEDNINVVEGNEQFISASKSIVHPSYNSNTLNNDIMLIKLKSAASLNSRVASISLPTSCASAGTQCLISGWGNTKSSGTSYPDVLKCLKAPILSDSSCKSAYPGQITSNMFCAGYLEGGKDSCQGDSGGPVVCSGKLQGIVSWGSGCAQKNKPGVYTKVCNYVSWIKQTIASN
Outline: as §1

[7] = target: Tissue-type plasminogen activator (Homo sapiens) (UniProt P00750); assay: Ratio of inactivation to apparent binding constant against tissue plasminogen activator (t-PA);NI=no inhibition
Outline: (§3)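 t-PA (0.75 μM) preincubated with inhibitor 0.37-1 mM at pH 7.5, 25 °C. Aliquots assayed periodically for remaining amidolytic activity with p-nitroanilide substrate. kobs from semilogarithmic plots.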

Trypsin (Sus scrofa) [8] = target: Trypsin (Sus scrofa) (UniProt P00761); assay: Ratio of inactivation to apparent binding constant against porcine trypsin
[9] = target: Prothrombin (Homo sapiens) (UniProt P00734); assay: Ratio of inactivation to apparent binding constant against thrombin;NI=no inhibition
Outline: (§4)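 Thrombin (0.1 μM) preincubated with 300 μM inhibitor at pH 7.5, 25 °C. Timed aliquots assayed for residual activity with S-2238. Pseudo-first-order kobs from semilog plot of remaining activity vs time.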

[10] = target: T2, Serine protease 1 (Bos taurus); assay: Inactivation constant determined against bovine trypsin
Outline: as §1

Serine protease 1 = target: T3, Serine protease 1 (Bos taurus, UniProt P00760); assay: Apparent binding constant against bovine trypsin
T3 sequence (P00760 whole entry): T2 sequence (whole entry)
Outline: as §1

[11] = target: Plasminogen (Homo sapiens) (UniProt P00747); assay: Ratio of inactivation to apparent binding constant against plasmin;NI=no inhibition
Outline: as §2

[12] = target: T1, Urokinase-type plasminogen activator; assay: Ratio of inactivation to apparent binding constant against human urokinase; NI=no inhibition
[13] = target: T2, Serine protease 1 (Bos taurus); assay: Ratio of inactivation to apparent binding constant against bovine trypsin;NI=no inhibition
[14] = target: Prothrombin (Homo sapiens) (UniProt P00734); assay: Ratio of inactivation to apparent binding constant against thrombin
Outline: as §4

[15] = target: Tissue-type plasminogen activator (Homo sapiens) (UniProt P00750); assay: Ratio of inactivation to apparent binding constant against tissue plasminogen activator (t-PA)
Outline: as §3

[16] = target: T1, Urokinase-type plasminogen activator
[17] = target: T2, Serine protease 1 (Bos taurus)
[18] = target: T1, Urokinase-type plasminogen activator; assay: Ratio of inactivation to apparent binding constant against human urokinase (obtained as k obs/[I] at low inhibitor concentration)
Outline: (§5)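 For weak inactivation, kinact/KI taken as kobs/[I] at low inhibitor concentration. Preincubation at pH 7.5, 25 °C: trypsin 4.5 μM or urokinase 55 μM with excess inhibitor. Aliquots diluted (or filtered at 4 °C) and assayed for residual activity on BAPNA or S-2444. kobs by least squares of semilog remaining activity vs time.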

[19] = target: T2, Serine protease 1 (Bos taurus); assay: Ratio of inactivation to apparent binding constant against bovine trypsin (obtained as k obs/[I] at low inhibitor concentration)
Outline: as §5

Sequence of Plasminogen (Homo sapiens) (P00747 97-580 limits assumed): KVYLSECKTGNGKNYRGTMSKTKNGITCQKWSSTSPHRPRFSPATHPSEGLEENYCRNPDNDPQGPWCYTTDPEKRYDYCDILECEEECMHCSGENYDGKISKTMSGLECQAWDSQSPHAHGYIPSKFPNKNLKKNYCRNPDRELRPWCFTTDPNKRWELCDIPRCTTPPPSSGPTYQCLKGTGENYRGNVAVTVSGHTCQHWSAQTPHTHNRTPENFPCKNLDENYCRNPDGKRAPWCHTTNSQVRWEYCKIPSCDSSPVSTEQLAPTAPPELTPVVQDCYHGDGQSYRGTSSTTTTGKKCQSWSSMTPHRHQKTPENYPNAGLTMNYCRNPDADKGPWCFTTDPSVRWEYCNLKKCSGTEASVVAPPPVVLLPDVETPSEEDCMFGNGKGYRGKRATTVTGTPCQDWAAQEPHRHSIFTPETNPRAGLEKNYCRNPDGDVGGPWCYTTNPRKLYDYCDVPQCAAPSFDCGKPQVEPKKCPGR
Sequence of Plasminogen (Homo sapiens) (P00747 581-810 limits assumed): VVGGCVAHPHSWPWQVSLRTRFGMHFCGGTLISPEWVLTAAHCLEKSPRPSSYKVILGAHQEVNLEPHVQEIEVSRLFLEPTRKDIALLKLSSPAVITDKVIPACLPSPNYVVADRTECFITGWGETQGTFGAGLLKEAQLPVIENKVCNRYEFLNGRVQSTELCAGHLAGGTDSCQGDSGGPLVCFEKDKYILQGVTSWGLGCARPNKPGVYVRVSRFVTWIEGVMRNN
Sequence of Tissue-type plasminogen activator (Homo sapiens) (P00750 36-562 limits assumed): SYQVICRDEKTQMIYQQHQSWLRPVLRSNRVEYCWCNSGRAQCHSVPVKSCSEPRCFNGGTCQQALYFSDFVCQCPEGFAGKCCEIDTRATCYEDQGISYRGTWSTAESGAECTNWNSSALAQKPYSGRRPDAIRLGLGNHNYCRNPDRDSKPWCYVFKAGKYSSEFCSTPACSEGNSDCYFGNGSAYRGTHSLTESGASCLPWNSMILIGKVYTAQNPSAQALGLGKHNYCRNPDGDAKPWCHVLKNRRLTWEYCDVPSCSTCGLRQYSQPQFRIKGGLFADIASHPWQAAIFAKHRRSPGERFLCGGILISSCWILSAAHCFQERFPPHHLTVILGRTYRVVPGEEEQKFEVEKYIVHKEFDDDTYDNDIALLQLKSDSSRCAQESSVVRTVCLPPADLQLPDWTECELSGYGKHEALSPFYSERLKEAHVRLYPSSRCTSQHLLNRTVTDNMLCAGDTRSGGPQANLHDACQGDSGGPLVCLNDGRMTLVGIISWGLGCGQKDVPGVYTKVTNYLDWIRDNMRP
Sequence of Trypsin (Sus scrofa) (P00761 whole entry, looked up): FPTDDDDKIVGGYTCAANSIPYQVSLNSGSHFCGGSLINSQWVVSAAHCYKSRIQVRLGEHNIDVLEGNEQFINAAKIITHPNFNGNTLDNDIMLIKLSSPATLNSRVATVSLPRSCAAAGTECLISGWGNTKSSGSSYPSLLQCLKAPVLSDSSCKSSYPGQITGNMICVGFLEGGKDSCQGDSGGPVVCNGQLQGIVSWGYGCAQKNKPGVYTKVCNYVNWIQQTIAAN

| Ki [2] [µM] | Ratio [3] | Ratio [4] [M⁻¹ s⁻¹] | K inact [5] [s⁻¹] | Ratio [6] [M⁻¹ s⁻¹] | Ratio [7] | Ratio [9] | K inact [10] [s⁻¹] | Ki (Serine protease 1) [µM] | Ratio [11] | Ratio [13] | SMILES | further results |
| --- | --- | --- | --- | --- | --- | --- | --- | --- | --- | --- | --- | --- |
| 92 | 2 M⁻¹ s⁻¹ | 185 | 0.017 | 560 | inactive | inactive | 0.031 | 55 |  |  | N=C(N)NCCCC1NC(=O)CNC(=O)c2cc(ccc2CBr)NC1=O (stereo unspecified) | K inact (Trypsin (Sus scrofa) [1]): 0.041 s⁻¹; Ratio (Trypsin (Sus scrofa) [8]): 2050 M⁻¹ s⁻¹ |
|  |  |  |  | 250 | inactive | inactive | 0.02 | 80 | inactive |  | NCCCCC1NC(=O)CNC(=O)c2cc(ccc2CBr)NC1=O (stereo unspecified) |  |
|  |  |  |  |  | inactive | inactive |  |  | inactive | inactive | NCCCCC1NC(=O)CNC(=O)c2cc(CBr)ccc2NC1=O (stereo unspecified) | Ratio [12]: inactive |
| 500 | 75 M⁻¹ s⁻¹ | 154 | 0.077 | 860 | inactive | inactive | 0.0075 | 8.7 |  |  | C[S+](Cc1ccc2cc1C(=O)NCC(=O)NC(CCCCN)C(=O)N2)c1ccccc1 (stereo unspecified) |  |
|  | No inactivation |  |  |  |  |  |  |  |  | 5 M⁻¹ s⁻¹ | N=C(N)NCCCC1NC(=O)CNC(=O)c2cc(CBr)ccc2NC1=O (stereo unspecified) | Ratio [12]: 14 M⁻¹ s⁻¹; Ratio [14]: No inactivation; Ratio [15]: No inactivation |
| 41 |  | 341 | 0.014 | 1 | inactive | inactive |  |  | inactive |  | C[S+](C)Cc1ccc2cc1C(=O)NCC(=O)NC(CCCN=C(N)N)C(=O)N2 (stereo unspecified) |  |
|  |  | 25 |  |  | inactive | inactive |  |  | inactive | inactive | C[S+](Cc1ccc2c(c1)C(=O)NCC(=O)NC(CCCCN)C(=O)N2)c1ccccc1 (stereo unspecified) |  |
| 9 | 40 M⁻¹ s⁻¹ | 2330 |  | 916 | 1 M⁻¹ s⁻¹ | 12 M⁻¹ s⁻¹ |  | 12 |  |  | C[S+](Cc1ccc2cc1C(=O)NCC(=O)NC(CCCN=C(N)N)C(=O)N2)c1ccccc1 (stereo unspecified) | kinact [16]: 0.021 s⁻¹; kinact [17]: 0.011 s⁻¹ |
|  |  |  |  |  | inactive | inactive |  |  | inactive | inactive | C[S+](C)Cc1ccc2cc1C(=O)NCC(=O)NC(CCCCN)C(=O)N2 (stereo unspecified) |  |
|  |  |  |  |  | inactive | inactive |  |  | inactive |  | C[S+](Cc1ccc2c(c1)C(=O)NCC(=O)NC(CCCN=C(N)N)C(=O)N2)c1ccccc1 (stereo unspecified) | Ratio [18]: 14 M⁻¹ s⁻¹; Ratio [19]: 50 M⁻¹ s⁻¹ |

Source: ChEMBL document CHEMBL1126701, “New mechanism-based inactivators of trypsin-like proteinases. Selective inactivation of urokinase by functionalized cyclopeptides incorporating a sulfoniomethyl-substituted m-aminobenzoic acid residue” (J Med Chem, 1993)
